Experimental data gathered from unrelated publications.
Lines come from different studies, so protocols differ.
Cell line: HCT-116
Observed: cell growth or viability

SMILES	test	conditions	IC50
CC(=O)Oc1ccc2oc(=O)cc(CSC(C)=O)c2c1	MTT	36 h	> 20 µM
CSc1nc(NC(=S)NCCc2ccccc2)n(-c2ccc(C(=O)O)cc2)n1	MTT		45.8 µM
Nc1ncnc2c1ncn2[C@@H]1O[C@H](CO)[C@@H](O)[C@H]1O	WST-1	48 h	41.8 µM
CC(=O)Oc1ccc2ccc(=O)oc2c1CBr	MTT	36 h	> 20 µM
COc1ccnc(COc2ccc(NC(=O)Nc3cccc(C(F)(F)F)c3)cc2)c1OC	MTT	72 h	22.9 µM
O=C(O)C[C@H](O)C[C@H](O)/C=C/c1c(C2CC2)nc2ccccc2c1-c1ccc(F)cc1	SRB	72 h	7.46 µg/mL
CC1=C(O)C(=O)C=C2C1=CC=C1[C@@]2(C)CC[C@@]2(C)[C@@H]3C[C@](C)(C(=O)OCCCn4ccc5ccccc54)CC[C@]3(C)CC[C@]12C	MTT	48 h	2.75 µM
COc1ccc(Nc2nc(-n3nc(C)cc3C)nc(-n3nc(C)cc3C)n2)cc1	MTT	72 h	3.66 µM
NC(=O)NOCCCCCCCCCCCCCCCCCCCC[P+](c1ccccc1)(c1ccccc1)c1ccccc1	imaging		0.23 µM
COCCCOc1ccnc(COc2ccc(NC(=O)Nc3cccc(C(F)(F)F)c3)cc2)c1C	MTT	72 h	8.81 µM
O=C(/N=C1\S/C(=C\c2ccc(Cl)cc2)C(=O)N1C1CCCCC1)c1ccc2ccccc2c1		48 h	9.28 µM
CC(C)[C@H](N)c1nc2cc(-c3ccncc3F)sc2c(=O)[nH]1	MTT		0.158 µM
COC(=O)/C=C1\S/C(=N\C(=O)c2ccc3ccccc3c2)N(C2CCCCC2)C1=O		48 h	12.2 µM
COc1cc([C@@H]2c3cc4c(cc3[C@@H](O[C@@H]3O[C@@H]5CO[C@@H](C)O[C@H]5[C@H](O)[C@H]3O)[C@H]3COC(=O)[C@H]23)OCO4)cc(OC)c1O	MTS	72 h	19.3 µM
COc1c(C)cnc(COc2ccc(NC(=O)Nc3ccc(Cl)c(C(F)(F)F)c3)cc2)c1C	MTT	72 h	8.17 µM
CC1=C(O)C(=O)C=C2C1=CC=C1[C@@]2(C)CC[C@@]2(C)[C@@H]3C[C@](C)(C(=O)OCCO)CC[C@]3(C)CC[C@]12C	MTT	48 h	0.47 µM
COCCCOc1ccnc(COc2ccc(NC(=O)Nc3ccc(F)cc3)cc2)c1C	MTT	72 h	6.44 µM
CCN(CC)C(=S)NC(=O)c1ccc2ccccc2c1		48 h	5.07 µM
COc1ccc2oc(=O)cc(CSC(C)=O)c2c1	MTT	36 h	> 20 µM
COc1cccc2c1C(=O)c1c(O)c3c(c(O)c1C2=O)C[C@@](O)(C(=O)CO)C[C@@H]3O[C@H]1C[C@H](N)[C@H](O)[C@H](C)O1	SRB		0.11 µM
CS(=O)(=O)c1nc(N)n(-c2ccc(C(=O)O)cc2)n1	MTT		48.5 µM
Cc1c(C)c2c(O)cc(O)cc2oc1=O	MTT	36 h	> 20 µM
COc1cc(-c2nc(C(=O)Nc3nnc(-c4cc5ccccc5n4C)s3)cc3c2[nH]c2ccccc23)cc(OC)c1OC	MTT	72 h	6.11 µM
CSc1nc(/N=C/c2cccc(O)c2)n(-c2ccc(C(=O)O)cc2)n1	MTT		70.1 µM

SMILES	test	conditions	IC50
O=C(NC(=S)N1CCCCC1)c1ccc2ccccc2c1		48 h	9.12 µM
O=C1Nc2c(C(F)(F)F)cccc2[C@@]1(c1ccc(O)cc1)c1ccc(OC(F)(F)F)cc1	resazurin	7 days	0.093 µM
FC(F)(F)c1ccc(C(c2c[nH]c3ccccc23)c2c[nH]c3ccccc23)cc1	ATP luminescence	22 h	9.3 µM
COCCCOC(=O)[C@]1(C)CC[C@]2(C)CC[C@]3(C)C4=CC=C5C(=CC(=O)C(O)=C5C)[C@]4(C)CC[C@@]3(C)[C@@H]2C1	MTT	48 h	0.49 µM
CC(=O)c1ccc(-c2cccc(NC(=O)CCc3cccc4c3B(O)OC4)c2)cc1	ATP luminescence	72 h	0.28 µM
CCn1c(-c2nnc(NC(=O)c3cc4c([nH]c5ccccc54)c(-c4ccc(C)cc4)n3)s2)cc2ccccc21	MTT	72 h	15.1 µM
O=C(/C=C/c1ccc(O)c(O)c1)O[C@@H]1C[C@](O)(C(=O)O)C[C@@H](O)[C@H]1O	WST-1	48 h	27.9 µM
CC1CCC(OCn2c[n+](Cc3ccccc3)c3ccccc32)CC1 (stereo not drawn)	MTT	72 h	21.9 µM
COc1ccc(NC(=O)Nc2ccc(OCc3nccc(OC)c3OC)cc2)cc1	MTT	72 h	13.1 µM
CCC[C@H](Nc1nc(-c2ccc(NC(=O)NCC)c(OC)c2)ncc1C)c1cccnc1	fluorescence	72 h	0.0477 µM
COc1c(C)cnc(COc2ccc(NC(=O)Nc3ccc(F)cc3)cc2)c1C	MTT	72 h	12.7 µM
O=C(NC(=S)NCc1ccc(CNC(=S)NC(=O)c2ccc3ccccc3c2)cc1)c1ccc2ccccc2c1		48 h	1.35 µM
CC[C@H](C)C(=O)O[C@H]1C[C@H](O)C=C2C=C[C@H](C)[C@H](CC[C@@H](O)C[C@@H](O)CC(=O)O)[C@H]21	SRB	72 h	1.57 µg/mL
C=CC(=O)Nc1cccc(Nc2nc(Nc3ccc(OCCOC)cc3)ncc2F)c1			6.79 µM
O=C(NC(=S)Nc1ccc([N+](=O)[O-])cc1)c1ccc2ccccc2c1		48 h	6.09 µM
COC(=O)c1ccc(-n2nc(SC)nc2N)cc1	MTT		39.1 µM
COc1cc(CNC(=O)CCCC/C=C/C(C)C)ccc1O	SRB		40.2 µM
c1ccc(C[n+]2cn(COC3CCCCC3)c3ccccc32)cc1	MTT	72 h	44.2 µM
CC1=C(O)C(=O)C=C2C1=CC=C1[C@@]2(C)CC[C@@]2(C)[C@@H]3C[C@](C)(C(=O)OCCCN4C(=O)C5C=CC=CC5C4=O)CC[C@]3(C)CC[C@]12C (stereo partly drawn)	MTT	48 h	0.64 µM
CSc1nc(/N=C/c2cc(Br)ccc2O)n(-c2ccc(C(=O)O)cc2)n1	MTT		59.4 µM
COc1ccnc(COc2ccc(NC(=O)Nc3ccc(Cl)cc3)cc2)c1OC	MTT	72 h	12.8 µM
COc1ccc(-c2nc(C(=O)Nc3nnc(-c4cc5ccccc5[nH]4)s3)cc3c2[nH]c2ccccc23)cc1	MTT	72 h	4.78 µM
COCCCOc1ccnc(COc2ccc(NC(=O)Nc3ccc(Cl)cc3)cc2)c1C	MTT	72 h	9.5 µM
COc1cc(/C=N/c2nc(SC)nn2-c2ccc(C(=O)O)cc2)ccc1O	MTT		61.1 µM
